Results reported in ChEMBL document CHEMBL2069213, “Synthesis and evaluation of small libraries of triazolylmethoxy chalcones, flavanones and 2-aminopyrimidines as inhibitors of mycobacterial FAS-II and PknG” (Bioorg Med Chem, 2012).
Active and inactive are the calls of the source. No cut-off for these calls is given here.

Columns and labels:
Mycolicibacterium aurum [1] = test: Inhibition of FAS2 in recombinant Mycobacterium aurum expressing Mycobacterium tuberculosis H37Rv kas operon in fusion Escherichia coli lacZ gene assessed as increase in beta-galactosidase activity at 50 uM incubated for 12 hrs by lacZ reporter gene assay
In short: (§1)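 Cells washed, sonicated in PBS pH 7.2; equal Bradford-quantified protein incubated with ONPG (4 mg/ml) 30 min at 37 °C, stopped with Na2CO3, read at 410 nm. Triplicates, experiment repeated twice; isoniazid positive control.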

Mycolicibacterium aurum [2] = test: Inhibition of FAS2 in recombinant Mycobacterium aurum expressing Mycobacterium tuberculosis H37Rv kas operon in fusion Escherichia coli lacZ gene assessed as increase in beta-galactosidase activity at 100 uM incubated for 12 hrs by lacZ reporter gene assay; in short: as §1
Mycolicibacterium aurum [3] = test: Growth inhibition of Mycobacterium aurum expressing Mycobacterium tuberculosis H37Rv kas operon in fusion Escherichia coli lacZ gene at 50 uM incubated for 12 hrs; format: functional; conditions: read-out: GI
Mycolicibacterium aurum [4] = test: Growth inhibition of Mycobacterium aurum expressing Mycobacterium tuberculosis H37Rv kas operon in fusion Escherichia coli lacZ gene at 100 uM incubated for 12 hrs; format: functional; conditions: read-out: GI
[5] = Toxicity against macrophages incubated for 48 hrs by resazurin dye reduction assay; format: cell-based, Macrophage
In short: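 Macrophages from subconfluent monolayers seeded ~1 × 10^6 cells/well in RPMI-1640; compounds 100 to 12.5 µM, 48 h at 37 °C, 5% CO2; resazurin added for 4 h, fluorescence 535/590 nm read against untreated wells as % viability; CC50 taken from viability-versus-concentration plot; triplicates.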

Mycolicibacterium aurum [6] = test: Inhibition of FAS2 in recombinant Mycobacterium aurum expressing hsp60 promoter in fusion Escherichia coli lacZ gene assessed as increase in beta-galactosidase activity at 50 uM incubated for 12 hrs by lacZ reporter gene assay
Mycolicibacterium aurum [7] = test: Inhibition of FAS2 in recombinant Mycobacterium aurum expressing hsp60 promoter in fusion Escherichia coli lacZ gene assessed as increase in beta-galactosidase activity at 100 uM incubated for 12 hrs by lacZ reporter gene assay
[8] = molecular target: Serine/threonine-protein kinase PknG (Mycobacterium tuberculosis) (UniProt P9WI73); test: Inhibition of Mycobacterium tuberculosis recombinant PKnG expressed in Escherichia coli BL21 (DE3) cells using myelin basic protein substrate at 100 uM by luciferase activity based ADP-Glo-luminescent kinase assay
In short: (§2)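 6-His-PknG from M. tuberculosis genomic DNA cloned into pTriEx4, expressed in E. coli with 0.8 mM IPTG 4 h at 37 °C, purified by Ni2+-NTA then size exclusion. Compounds dissolved in DMSO; assayed with myelin basic protein substrate; ADP formed measured by ADP-Glo luminescence; AX20017 positive control; dose-response series.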

[9] = molecular target: Serine/threonine-protein kinase PknG (Mycobacterium tuberculosis) (UniProt P9WI73); test: Inhibition of Mycobacterium tuberculosis recombinant PKnG expressed in Escherichia coli BL21 (DE3) cells using myelin basic protein substrate at 12.5 uM by luciferase activity based ADP-Glo-luminescent kinase assay; in short: as §2
[10] = molecular target: Serine/threonine-protein kinase PknG (Mycobacterium tuberculosis) (UniProt P9WI73); test: Inhibition of Mycobacterium tuberculosis recombinant PKnG expressed in Escherichia coli BL21 (DE3) cells using myelin basic protein substrate at 50 uM by luciferase activity based ADP-Glo-luminescent kinase assay; in short: as §2
[11] = molecular target: Serine/threonine-protein kinase PknG (Mycobacterium tuberculosis) (UniProt P9WI73); test: Inhibition of Mycobacterium tuberculosis recombinant PKnG expressed in Escherichia coli BL21 (DE3) cells using myelin basic protein substrate at 25 uM by luciferase activity based ADP-Glo-luminescent kinase assay; in short: as §2
[12] = molecular target: Serine/threonine-protein kinase PknG (Mycobacterium tuberculosis) (UniProt P9WI73); test: Inhibition of Mycobacterium tuberculosis recombinant PKnG expressed in Escherichia coli BL21 (DE3) cells using myelin basic protein substrate at 6.25 uM by luciferase activity based ADP-Glo-luminescent kinase assay; in short: as §2
[13] = molecular target: Serine/threonine-protein kinase PknG (Mycobacterium tuberculosis) (UniProt P9WI73); test: Inhibition of Mycobacterium tuberculosis recombinant PKnG expressed in Escherichia coli BL21 (DE3) cells using myelin basic protein substrate at 3.125 uM by luciferase activity based ADP-Glo-luminescent kinase assay; in short: as §2

Serine/threonine-protein kinase PknG (Mycobacterium tuberculosis), sequence (P9WI73 whole entry): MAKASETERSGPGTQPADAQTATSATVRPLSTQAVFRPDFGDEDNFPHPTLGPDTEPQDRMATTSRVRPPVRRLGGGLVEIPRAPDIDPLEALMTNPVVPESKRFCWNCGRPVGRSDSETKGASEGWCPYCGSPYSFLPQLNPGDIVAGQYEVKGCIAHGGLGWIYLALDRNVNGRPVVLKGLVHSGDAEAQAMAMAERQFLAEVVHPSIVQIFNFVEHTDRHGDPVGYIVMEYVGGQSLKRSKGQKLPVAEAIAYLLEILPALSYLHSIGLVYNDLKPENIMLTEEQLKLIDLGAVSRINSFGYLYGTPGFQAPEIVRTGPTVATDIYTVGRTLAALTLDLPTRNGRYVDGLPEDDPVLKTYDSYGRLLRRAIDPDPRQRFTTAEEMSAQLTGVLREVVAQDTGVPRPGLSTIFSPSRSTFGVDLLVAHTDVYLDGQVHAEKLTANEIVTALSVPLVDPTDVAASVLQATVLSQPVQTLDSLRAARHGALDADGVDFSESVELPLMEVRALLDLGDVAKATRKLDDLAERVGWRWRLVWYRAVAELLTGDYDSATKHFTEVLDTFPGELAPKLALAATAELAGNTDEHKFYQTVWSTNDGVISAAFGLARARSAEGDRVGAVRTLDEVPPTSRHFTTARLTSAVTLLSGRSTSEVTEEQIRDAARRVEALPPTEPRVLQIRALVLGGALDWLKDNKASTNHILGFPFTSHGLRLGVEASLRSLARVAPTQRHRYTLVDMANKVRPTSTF

| SMILES | inhibition of growth at 50 µM (Mycolicibacterium aurum [3]) | inhibition of growth at 100 µM (Mycolicibacterium aurum [4]) | inhibition [8] | further results |
| --- | --- | --- | --- | --- |
| CCCCCCn1cc(COc2ccc(C(=O)/C=C/c3ccc(Br)cc3)c(O)c2)nn1 | 69.6% | 76.5% | – | inhibition (Mycolicibacterium aurum [1]): inactive; inhibition (Mycolicibacterium aurum [2]): inactive; CC50 at 48 h [5]: > 100 µM |
| CCCCCCn1cc(COc2ccc(C(C)=O)c(O)c2)nn1 | 93.1% | 91.8% | – | inhibition (Mycolicibacterium aurum [1]): inactive; inhibition (Mycolicibacterium aurum [2]): inactive |
| O=C(/C=C/c1ccc(Br)cc1)c1ccc(OCc2cn(Cc3ccc(Br)cc3)nn2)cc1O | 11.6% | 28% | – | – |
| CC(=O)c1ccc(OCc2cn(Cc3ccc(Br)cc3)nn2)cc1O | 70.4% | 73.7% | – | inhibition (Mycolicibacterium aurum [1]): inactive; inhibition (Mycolicibacterium aurum [2]): inactive |
| O=C(/C=C/c1cccc2ccccc12)c1ccc(OCc2cn(Cc3ccc(Br)cc3)nn2)cc1O | 0% | 63.2% | – | – |
| O=C(/C=C/c1cccc2ccccc12)c1ccc(OCc2cn(Cc3ccccc3)nn2)cc1O | 2.6% | 51.6% | – | – |
| O=C(/C=C/c1ccccc1)c1ccc(OCc2cn(Cc3ccc(Br)cc3)nn2)cc1O | 53.8% | 85.3% | – | inhibition (Mycolicibacterium aurum [1]): Active; inhibition (Mycolicibacterium aurum [2]): Active; inhibition (Mycolicibacterium aurum [6]): inactive; inhibition (Mycolicibacterium aurum [7]): inactive; CC50 at 48 h [5]: 71.7 µM |
| CCCCCCn1cc(COc2ccc(C(=O)/C=C/c3cccc4ccccc34)c(O)c2)nn1 | 5.5% | 18.8% | – | – |
| Nc1nc(-c2ccc(Br)cc2)cc(-c2ccc(OCc3cn(Cc4ccc(Br)cc4)nn3)cc2O)n1 | – | – | 19% | inhibition [9]: 0%; inhibition [10]: 0%; inhibition [11]: 0%; inhibition [12]: 0%; inhibition [13]: 5% |
| CCCCCCn1cc(COc2ccc(C(=O)/C=C/c3ccccc3)c(O)c2)nn1 | 16.8% | 57.7% | – | – |
| COc1ccc(/C=C/C(=O)c2ccc(OCc3cn(Cc4ccccc4)nn3)cc2O)cc1 | 25.5% | 68.7% | – | – |
| CCCCCCn1cc(COc2ccc3c(c2)OC(c2ccc(C(C)C)cc2)CC3=O)nn1 (stereo unspecified) | 34.1% | 56.4% | – | – |
| CC(C)c1ccc(/C=C/C(=O)c2ccc(OCc3cn(Cc4ccc(Br)cc4)nn3)cc2O)cc1 | 0% | 17.8% | – | – |
| CC(=O)c1ccc(OCc2cn(Cc3ccccc3)nn2)cc1O | 23.7% | 75.9% | – | inhibition (Mycolicibacterium aurum [1]): inactive; inhibition (Mycolicibacterium aurum [2]): inactive |
| NC(=O)C1=C(NC(=O)C2CC2)CC2=C1CCCC2 | – | – | – | inhibition [9]: 12%; inhibition [10]: 24%; inhibition [11]: 22% |
| C#CCOc1ccc(/C=C/C(=O)c2ccc(OCc3cn(Cc4ccccc4)nn3)cc2O)cc1 | 0% | 22% | – | – |
| O=C(/C=C/c1ccc(Cl)cc1)c1ccc(OCc2cn(Cc3ccccc3)nn2)cc1O | 11.6% | 28% | – | – |
| O=C(/C=C/c1c(F)cccc1Cl)c1ccc(OCc2cn(Cc3ccccc3)nn2)cc1O | 17.6% | 74.5% | – | – |
| Nc1nc(-c2ccc(OCc3cn(Cc4ccccc4)nn3)cc2O)cc(-c2cccc3ccccc23)n1 | – | – | 35% | CC50 at 48 h [5]: 71.3 µM; inhibition [9]: 11%; inhibition [10]: 25%; inhibition [11]: 7%; inhibition [12]: 9%; inhibition [13]: 0% |
| CCCCCCn1cc(COc2ccc(-c3cc(-c4cccc5ccccc45)nc(N)n3)c(O)c2)nn1 | – | – | 11% | – |
| O=C1CC(c2ccc(Cl)cc2)Oc2cc(OCc3cn(Cc4ccccc4)nn3)ccc21 (stereo unspecified) | 46.9% | 79.8% | – | – |
| COc1ccc(-c2cc(-c3ccc(OCc4cn(Cc5ccccc5)nn4)cc3O)nc(N)n2)cc1 | – | – | 43% | CC50 at 48 h [5]: 42.7 µM; inhibition [9]: 10%; inhibition [10]: 43%; inhibition [11]: 9%; inhibition [12]: 0%; inhibition [13]: 6% |
| C#CCOc1ccc(/C=C/C(=O)c2ccc(OCc3cn(CCCCCC)nn3)cc2O)cc1 | 39.6% | 56% | – | – |

| SMILES | inhibition of growth at 50 µM (Mycolicibacterium aurum [3]) | inhibition of growth at 100 µM (Mycolicibacterium aurum [4]) | inhibition [8] | further results |
| --- | --- | --- | --- | --- |
| O=C1CC(c2ccc(Br)cc2)Oc2cc(OCc3cn(Cc4ccc(Br)cc4)nn3)ccc21 (stereo unspecified) | 50% | 70.6% | – | inhibition (Mycolicibacterium aurum [1]): inactive; inhibition (Mycolicibacterium aurum [2]): inactive; CC50 at 48 h [5]: 87.5 µM |
| C#CCOc1ccc(C(C)=O)c(O)c1 | 2% | 35.6% | – | – |
| O=C1CC(c2ccccc2)Oc2cc(OCc3cn(Cc4ccccc4)nn3)ccc21 (stereo unspecified) | 27% | 74.8% | – | – |
| CC(C)c1ccc(-c2cc(-c3ccc(OCc4cn(Cc5ccc(Br)cc5)nn4)cc3O)nc(N)n2)cc1 | – | – | 5% | – |
| Nc1nc(-c2ccc(OCc3cn(Cc4ccc(Br)cc4)nn3)cc2O)cc(-c2cccc3ccccc23)n1 | – | – | 34% | CC50 at 48 h [5]: > 100 µM; inhibition [9]: 0%; inhibition [10]: 3%; inhibition [11]: 0%; inhibition [12]: 2%; inhibition [13]: 0% |
| CCCCCCn1cc(COc2ccc3c(c2)OC(c2ccccc2)CC3=O)nn1 (stereo unspecified) | 19% | 70.2% | – | – |
| O=C1CC(c2ccccc2)Oc2cc(OCc3cn(Cc4ccc(Br)cc4)nn3)ccc21 (stereo unspecified) | 15.8% | 66.1% | – | – |
| CC(C)c1ccc(-c2cc(-c3ccc(OCc4cn(Cc5ccccc5)nn4)cc3O)nc(N)n2)cc1 | – | – | 28% | CC50 at 48 h [5]: > 100 µM; inhibition [9]: 0%; inhibition [10]: 16%; inhibition [11]: 0%; inhibition [12]: 0%; inhibition [13]: 0% |
| Nc1nc(-c2ccc(OCc3cn(Cc4ccccc4)nn3)cc2O)cc(-c2c(F)cccc2Cl)n1 | – | – | 12% | – |
| CCCCCCn1cc(COc2ccc(-c3cc(-c4ccc(OC)cc4)nc(N)n3)c(O)c2)nn1 | – | – | 4% | – |
| CCCCCCn1cc(COc2ccc(-c3cc(-c4ccc(Cl)cc4)nc(N)n3)c(O)c2)nn1 | – | – | 43% | CC50 at 48 h [5]: 30.3 µM; inhibition [10]: 0%; inhibition [11]: 0%; inhibition [12]: 0%; inhibition [13]: 0% |
| CCCCCCn1cc(COc2ccc(C(=O)/C=C/c3ccc(OC)cc3)c(O)c2)nn1 | 6.2% | 44.7% | – | – |
| C#CCOc1ccc(-c2cc(-c3ccc(OCc4cn(CCCCCC)nn4)cc3O)nc(N)n2)cc1 | – | – | 17% | – |
| Nc1nc(-c2ccccc2)cc(-c2ccc(OCc3cn(Cc4ccccc4)nn3)cc2O)n1 | – | – | 29% | CC50 at 48 h [5]: 76.5 µM; inhibition [9]: 18%; inhibition [10]: 37%; inhibition [11]: 14%; inhibition [12]: 4%; inhibition [13]: 5% |
| CC(C)c1ccc(C2CC(=O)c3ccc(OCc4cn(Cc5ccc(Br)cc5)nn4)cc3O2)cc1 (stereo unspecified) | 31% | 72.5% | – | – |
| CCCCCCn1cc(COc2ccc(-c3cc(-c4ccc(C(C)C)cc4)nc(N)n3)c(O)c2)nn1 | – | – | 5% | – |
| CC(C)c1ccc(/C=C/C(=O)c2ccc(OCc3cn(Cc4ccccc4)nn3)cc2O)cc1 | 0% | 12.7% | – | – |
| Nc1nc(-c2ccccc2)cc(-c2ccc(OCc3cn(Cc4ccc(Br)cc4)nn3)cc2O)n1 | – | – | 41% | CC50 at 48 h [5]: > 100 µM; inhibition [9]: 0%; inhibition [10]: 17%; inhibition [11]: 9% |
| CCCCCCn1cc(COc2ccc(C(=O)/C=C/c3ccc(Cl)cc3)c(O)c2)nn1 | 6.1% | 59% | – | – |
| CCCCCCn1cc(COc2ccc(C(=O)/C=C/c3ccc(C(C)C)cc3)c(O)c2)nn1 | 0% | 31.4% | – | – |
| CCCCCCn1cc(COc2ccc(-c3cc(-c4c(F)cccc4Cl)nc(N)n3)c(O)c2)nn1 | – | – | 11% | – |
| Nc1nc(-c2ccc(Cl)cc2)cc(-c2ccc(OCc3cn(Cc4ccccc4)nn3)cc2O)n1 | – | – | 53% | CC50 at 48 h [5]: 66.6 µM; inhibition [9]: 5%; inhibition [11]: 19%; inhibition [12]: 5%; inhibition [13]: 4% |
